Results as given in paper PMC4112157 (Bioorganic & medicinal chemistry, 2014).
Entries after “also recorded” stand apart in the source; their conditions may differ. Like-named read-outs stand apart in the source and are kept apart here.

Columns and labels:
[1] = target: T1, s15-LOX-1 (Glycine max, UniProt P08170); experiment: Lipoxygenase UV-Vis-based IC50 assay, s15-LOX-1; type: biochemical, soybean
T1 sequence (P08170 1-839): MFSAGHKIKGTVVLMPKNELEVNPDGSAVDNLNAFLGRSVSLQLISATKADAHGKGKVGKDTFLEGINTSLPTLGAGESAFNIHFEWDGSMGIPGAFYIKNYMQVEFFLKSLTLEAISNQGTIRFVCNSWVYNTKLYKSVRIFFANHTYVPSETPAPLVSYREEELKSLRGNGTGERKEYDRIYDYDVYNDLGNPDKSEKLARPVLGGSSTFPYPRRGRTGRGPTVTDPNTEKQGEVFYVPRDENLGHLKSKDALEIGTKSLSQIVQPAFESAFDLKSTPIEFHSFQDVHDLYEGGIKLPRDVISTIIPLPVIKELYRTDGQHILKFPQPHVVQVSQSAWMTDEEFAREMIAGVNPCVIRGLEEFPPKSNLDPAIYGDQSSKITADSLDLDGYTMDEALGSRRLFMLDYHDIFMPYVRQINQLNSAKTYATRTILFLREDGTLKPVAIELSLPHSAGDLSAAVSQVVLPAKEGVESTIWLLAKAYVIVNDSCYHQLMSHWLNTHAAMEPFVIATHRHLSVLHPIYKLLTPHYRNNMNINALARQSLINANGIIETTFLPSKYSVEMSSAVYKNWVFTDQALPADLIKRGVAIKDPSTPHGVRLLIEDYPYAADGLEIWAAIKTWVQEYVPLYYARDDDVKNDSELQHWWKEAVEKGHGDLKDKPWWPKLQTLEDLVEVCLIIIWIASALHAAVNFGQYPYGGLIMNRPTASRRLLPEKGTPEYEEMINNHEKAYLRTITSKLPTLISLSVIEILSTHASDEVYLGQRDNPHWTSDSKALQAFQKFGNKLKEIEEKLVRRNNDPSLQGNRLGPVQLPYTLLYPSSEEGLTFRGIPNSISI

[2] = target: T2, h15-LOX-1 (Homo sapiens, UniProt P16050); experiment: Oxo-lipid substrate activity, h15-LOX-1; type: biochemical
T2 sequence (P16050 1-662): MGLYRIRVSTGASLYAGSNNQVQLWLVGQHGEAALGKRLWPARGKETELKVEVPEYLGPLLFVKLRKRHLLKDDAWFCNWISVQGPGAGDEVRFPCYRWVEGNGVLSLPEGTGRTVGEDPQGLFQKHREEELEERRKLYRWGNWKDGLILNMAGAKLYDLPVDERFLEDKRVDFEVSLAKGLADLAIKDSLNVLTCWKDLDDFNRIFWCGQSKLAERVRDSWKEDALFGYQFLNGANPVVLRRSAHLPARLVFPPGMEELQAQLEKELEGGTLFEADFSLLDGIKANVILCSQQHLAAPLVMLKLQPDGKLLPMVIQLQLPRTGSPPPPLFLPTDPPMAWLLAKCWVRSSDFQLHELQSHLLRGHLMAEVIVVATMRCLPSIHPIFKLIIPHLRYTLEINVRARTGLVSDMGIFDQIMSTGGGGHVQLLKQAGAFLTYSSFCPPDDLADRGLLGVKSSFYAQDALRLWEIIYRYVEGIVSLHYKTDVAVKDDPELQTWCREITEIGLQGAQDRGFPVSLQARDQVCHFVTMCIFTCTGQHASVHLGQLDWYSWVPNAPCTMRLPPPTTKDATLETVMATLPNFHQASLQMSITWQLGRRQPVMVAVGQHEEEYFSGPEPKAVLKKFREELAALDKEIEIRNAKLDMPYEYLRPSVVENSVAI

[3] = target: T3, h12-LOX (Homo sapiens, UniProt P18054); experiment: Oxo-lipid substrate activity, h12-LOX; type: biochemical
T3 sequence (P18054 1-663): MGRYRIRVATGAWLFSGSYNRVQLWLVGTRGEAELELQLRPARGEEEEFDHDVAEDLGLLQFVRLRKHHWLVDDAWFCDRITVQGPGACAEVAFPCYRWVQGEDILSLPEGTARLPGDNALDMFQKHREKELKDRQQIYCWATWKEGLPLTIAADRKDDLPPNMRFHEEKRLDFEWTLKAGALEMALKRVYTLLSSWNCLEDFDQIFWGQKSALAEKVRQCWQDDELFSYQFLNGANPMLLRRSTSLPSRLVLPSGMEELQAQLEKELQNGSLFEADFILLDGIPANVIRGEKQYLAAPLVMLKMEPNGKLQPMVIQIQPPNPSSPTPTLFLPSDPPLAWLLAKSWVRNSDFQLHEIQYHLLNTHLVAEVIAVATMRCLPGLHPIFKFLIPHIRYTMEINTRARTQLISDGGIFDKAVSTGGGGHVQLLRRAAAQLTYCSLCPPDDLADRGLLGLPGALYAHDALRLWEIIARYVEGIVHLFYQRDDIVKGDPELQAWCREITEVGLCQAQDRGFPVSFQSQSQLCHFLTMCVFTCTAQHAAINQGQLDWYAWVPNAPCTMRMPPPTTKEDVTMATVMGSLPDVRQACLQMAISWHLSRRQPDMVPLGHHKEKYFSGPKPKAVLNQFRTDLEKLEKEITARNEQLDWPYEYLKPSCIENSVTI

[4] = target: T4, h5-LOX (Homo sapiens, UniProt P09917); experiment: Oxo-lipid substrate activity, h5-LOX; type: biochemical; conditions: IC50 assay conditions, 10 μM oxo-lipid, UV-Vis 234/280 nm, LC-MS
T4 sequence (P09917 1-674): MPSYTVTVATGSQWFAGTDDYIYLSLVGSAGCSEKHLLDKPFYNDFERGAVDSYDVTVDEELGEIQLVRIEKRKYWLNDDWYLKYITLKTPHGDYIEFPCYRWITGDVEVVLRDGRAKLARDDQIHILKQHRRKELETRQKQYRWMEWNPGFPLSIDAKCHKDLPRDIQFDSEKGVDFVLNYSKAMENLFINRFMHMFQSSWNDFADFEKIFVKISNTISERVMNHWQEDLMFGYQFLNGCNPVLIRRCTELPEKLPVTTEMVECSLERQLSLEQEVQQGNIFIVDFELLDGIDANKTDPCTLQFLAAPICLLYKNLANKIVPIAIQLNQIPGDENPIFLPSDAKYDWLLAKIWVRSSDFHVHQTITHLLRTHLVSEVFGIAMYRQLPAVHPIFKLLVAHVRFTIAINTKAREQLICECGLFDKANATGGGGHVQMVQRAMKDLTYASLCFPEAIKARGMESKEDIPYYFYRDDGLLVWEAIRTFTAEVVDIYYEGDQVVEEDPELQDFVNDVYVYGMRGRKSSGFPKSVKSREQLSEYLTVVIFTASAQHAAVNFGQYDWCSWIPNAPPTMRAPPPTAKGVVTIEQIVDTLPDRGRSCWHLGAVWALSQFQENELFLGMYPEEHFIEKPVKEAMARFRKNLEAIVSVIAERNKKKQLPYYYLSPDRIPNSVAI

[5] = target: T2, h15-LOX-1; experiment: Incubation activity assay; type: biochemical; conditions: time incubation experiments
[6] = tested on: cytosolic calcium levels; conditions: cited from earlier work
[7] = target: LOX isozymes; experiment: Lipoxygenase UV-Vis-based IC50 assay, summary over LOX isozymes; type: biochemical
[8] = target: T3, h12-LOX; experiment: Steady-state inhibition kinetics, h12-LOX; type: biochemical; conditions: for Ki: 0.4–10 μM AA, 25 mM HEPES pH 8.0, 0.01% Triton X-100, Dixon plot and replot
Outline: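 Enzyme added to start the reaction in a stirred cuvette containing 0.4–10 μM arachidonic acid, 25 mM HEPES (pH 8.0) and 0.01% Triton X-100. 12-HpETE formation followed at 234 nm (ε = 25,000 M−1cm−1) across substrate and inhibitor concentrations, with Dixon series at 0.6, 1, 3 and 9 μM AA. Dixon plot and slope-vs-[inhibitor] replot give Kic (dissociation from enzyme) and Kiu (from enzyme–substrate complex).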

[9] = IC50 assay conditions, 10 μM oxo-lipid, UV-Vis 234/280 nm
[10] = IC50 assay conditions, 10 μM oxo-lipid, UV-Vis 234/280 nm, LC-MS
[11] = incubation conditions, 10 μM, on ice 15 minutes, HPLC and LC-MS

Structure (SMILES) | IC50 [1] | substrate activity [2, 9] | substrate activity [3, 10] | substrate activity [4] | mode of inhibition (time dependence) [5] | concentration with calcium effects (as low as) [6] | concentration with effects on cytosolic calcium levels [6] | IC50 ([7]; read-out: IC50 for all LOXs, all LOXs studied) | IC50 ([7]; read-out: IC50 against the other LOX isozymes, LOX isozymes other than h12-LOX) | substrate activity [2, 11] | substrate activity [3, 11] | Ki ([8]; Kic) | Ki ([8]; Kiu) | mode of inhibition (steady state) ([8]; steady state inhibition kinetics)
CCCCC/C=C\C/C=C\C/C=C\C=C\C(=O)CCCC(=O)O [5-oxo-ETE, 5-oxo-6,8,11,14-(E,Z,Z,Z)-eicosatetraenoic acid] | > 100 µM | no change of absorbance at 234 nm or 280 nm | no change of absorbance at 234 nm or 280 nm | no change of absorbance at 234 nm or 280 nm | – | – | – | – | – | – | – | – | – | –
CCCCC/C=C\CC(=O)/C=C/C=C\C/C=C\CCCC(=O)O [12-oxo-ETE, 12-oxo-5,8,10,14-(Z,Z,E,Z)-eicosatetraenoic acid] | > 100 µM | no change of absorbance at 234 nm or 280 nm | – | no change of absorbance at 234 nm or 280 nm | irreversible inhibition | 10 nM | 10 µM | – | – | – | – | – | – | –
CCCCCC(=O)/C=C/C=C\CCCCCCCC(=O)O [13-oxo-ODE, 13-oxo-9,11-(Z,E)-octadecadienoic acid] | > 100 µM | – | – | – | – | – | – | > 100 µM | – | – | – | – | – | –
CCCCCC(=O)/C=C/C=C\C/C=C\C/C=C\CCCC(=O)O [15-oxo-ETE, 15-oxo-5,8,11,13-(Z,Z,Z,E)-eicosatetraenoic acid] | – | – | not a substrate | multiple oxidation products were formed | – | – | – | – | > 25 µM | not a substrate | not a substrate | 0.087 ± 0.008 µM | 2.1 ± 0.8 µM | mixed inhibitor; also recorded: mixed inhibition
